From ChEMBL document CHEMBL2331356, “Synthesis of gatifloxacin derivatives and their biological activities against Mycobacterium leprae and Mycobacterium tuberculosis” (Bioorg Med Chem, 2013)
Converted amounts (≈) assume the structure as drawn. The source made the active and inactive calls. No cut-off for these calls is given here.

Key:
Mycobacterium leprae [1] = assay: Inhibition of Mycobacterium leprae wild type DNA gyrase GyrA/GyrB-mediated DNA cleavable complex formation assessed as compound concentration inducing 25% DNA cleavage using relaxed pBR322 DNA substrate incubated for 1 hr at 30 degC by agarose gel electrophoresis
Mycobacterium leprae [2] = assay: Inhibition of Mycobacterium leprae DNA gyrase GyrA/GyrB assessed as reduction of enzyme supercoiling activity using relaxed pBR322 DNA substrate incubated for 2 hrs at 30 degC by ethidium bromide based gel electrophoresis
[3] = biological target: DNA gyrase subunit A/DNA gyrase subunit B (Mycobacterium tuberculosis (strain ATCC 25618 / H37Rv), UniProt P9WG45+P9WG47); assay: Inhibition of Mycobacterium tuberculosis DNA gyrase GyrA/GyrB assessed as reduction of enzyme supercoiling activity using relaxed pBR322 DNA substrate incubated for 1 hr at 37 degC by ethidium bromide based gel electrophoresis
[4] = tested on: Mycobacterium tuberculosis; assay: Antimicrobial activity against Mycobacterium tuberculosis H37Rv assessed as drug concentration causing =<1% […] bacterial growth incubated for 21 to 30 days by proportion method; assay type: functional
Summary of the method: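 H37Rv grown on Löwenstein-Jensen medium; 10³ and 10⁵ CFU spread on 7H11 agar with 10% OADC containing serial twofold compound dilutions. Colonies counted after 21–30 days at 37 °C. […] Compounds dissolved in DMSO or NaOH.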

[5] = tested on: Mycobacterium leprae [G89C]
[6] = tested on: Mycobacterium leprae [A91V]; assay: Inhibition of Mycobacterium leprae […] DNA gyrase GyrA/GyrB A91V mutant-mediated DNA cleavable complex formation assessed as compound concentration inducing 25% DNA cleavage using relaxed pBR322 DNA substrate incubated for 1 hr at 30 degC by agarose gel electrophoresis

Row | SMILES | CC25 (Mycobacterium leprae [1]) [µg/mL] | IC50 (Mycobacterium leprae [2]) [µg/mL] | IC50 [3] [µM] | MIC [4] [µg/mL] | CC25 [5] | CC25 [6]
1 | CC1COc2c(N3CCN(C)CC3)c(F)cc3c(=O)c(C(=O)O)cn1c23 (stereo not drawn) [OFLOXACIN] | 10 (≈ 27.7 µM) | 8 (≈ 22.1 µM) | 16.6 | 1 (≈ 2.77 µM) | inactive | –
2 | CCN1CCN(c2c(F)cc3c(=O)c(C(=O)O)cn(C4CC4)c3c2OC)CC1C(=O)O (stereo not drawn) | >240 | 55 (≈ 127 µM) | 201 | 32 (≈ 73.8 µM) | inactive | –
3 | CCN(CC)C(=O)OCC1CN(c2cc3c(cc2F)c(=O)c(C(=O)O)cn3C2CC2)CCN1 (stereo not drawn) | >240 | 118 (≈ 256 µM) | 575 | 128 (≈ 278 µM) | inactive | inactive
4 | CCCCNC(=O)OCC1CN(c2cc3c(cc2F)c(=O)c(C(=O)O)cn3C2CC2)CCN1 (stereo not drawn) | 30 (≈ 65.1 µM) | 22 (≈ 47.8 µM) | 65.1 | 16 (≈ 34.7 µM) | inactive | inactive
5 | CCN(CC)C(=O)OCC1CN(c2c(F)cc3c(=O)c(C(=O)O)cn(C4CC4)c3c2OC)CCN1 (stereo not drawn) | 60 (≈ 122 µM) | 20 (≈ 40.8 µM) | 102 | 32 (≈ 65.2 µM) | inactive | –
6 | O=C(O)c1cn(C2CC2)c2cc(N3CCNCC3)c(F)cc2c1=O [CIPROFLOXACIN] | – | 2 (≈ 6.04 µM) | – | 0.5 (≈ 1.51 µM) | inactive | –
7 | O=C(O)c1cn(C2CC2)c2cc(N3CCNC(C(=O)O)C3)c(F)cc2c1=O (stereo not drawn) | 30 (≈ 79.9 µM) | 30 (≈ 79.9 µM) | 53.3 | 32 (≈ 85.3 µM) | inactive | –
8 | COc1c(N2CCNC(C)C2)c(F)cc2c(=O)c(C(=O)O)cn(C3CC3)c12 (stereo not drawn) [GATIFLOXACIN] | 1 (≈ 2.66 µM) | 3 (≈ 7.99 µM) | 7.99 | 0.125 (≈ 0.333 µM) | inactive | –
9 | COc1c(N2C[C@@H]3CCCN[C@@H]3C2)c(F)cc2c(=O)c(C(=O)O)cn(C3CC3)c12 [MOXIFLOXACIN] | – | – | – | 0.5 (≈ 1.25 µM) | inactive | –
10 | CCCCNC(=O)OCC1CN(c2c(F)cc3c(=O)c(C(=O)O)cn(C4CC4)c3c2OC)CCN1 (stereo not drawn) | 10 (≈ 20.4 µM) | 10 (≈ 20.4 µM) | 34.7 | 8 (≈ 16.3 µM) | inactive | –
11 | CCOC(=O)C1CN(c2cc3c(cc2F)c(=O)c(C(=O)O)cn3C2CC2)CCN1 (stereo not drawn) | 20 (≈ 49.6 µM) | 20 (≈ 49.6 µM) | 66.9 | 4 (≈ 9.92 µM) | inactive | –
12 | CCOC(=O)C1CN(c2c(F)cc3c(=O)c(C(=O)O)cn(C4CC4)c3c2OC)CCN1 (stereo not drawn) | 80 (≈ 185 µM) | 17 (≈ 39.2 µM) | 48.5 | > 32 | inactive | –
13 | COc1c(N2CCNC(C(=O)O)C2)c(F)cc2c(=O)c(C(=O)O)cn(C3CC3)c12 (stereo not drawn) | 27 (≈ 66.6 µM) | 20 (≈ 49.3 µM) | 39.5 | 16 (≈ 39.5 µM) | inactive | –
14 | CCN1CCN(c2cc3c(cc2F)c(=O)c(C(=O)O)cn3C2CC2)CC1C(=O)O (stereo not drawn) | >240 | 35 (≈ 86.8 µM) | 119 | 32 (≈ 79.3 µM) | inactive | inactive
